Source: ChEMBL document CHEMBL4152192, “Synthesis and anticancer activity evaluation of novel azacalix[2]arene[2]pyrimidines” (Eur J Med Chem, 2018)
Active and inactive are the calls of the source. No cut-off for these calls is given here.

Assays:
[1] = tested on: A549; experiment: Antiproliferative activity against human A549 cells after 72 hrs by CCK-8 assay; format: functional, cell-based; conditions: A549, 72 h
In short: (§1)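 Cells seeded at 5 × 10³/well; A549, MCF7 and SH-SY5Y grown in DMEM, CNE and L-02 in RPMI-1640 (10% FBS, pen/strep, 37 °C, 5% CO₂). Compounds in DMSO, diluted in medium; 72 h exposure versus DMSO vehicle. CCK-8 absorbance read at 450 nm; viability taken as treated/control absorbance, IC₅₀ from curve fit. Triplicate wells, three independent experiments.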

[2] = tested on: SH-SY5Y; experiment: Antiproliferative activity against human SH-SY5Y cells after 72 hrs by CCK-8 assay; format: functional, cell-based; in short: as §1
[3] = tested on: CNE; experiment: Antiproliferative activity against human CNE cells after 72 hrs by CCK-8 assay; format: functional, cell-based; in short: as §1
[4] = tested on: L02; experiment: Antiproliferative activity against human L02 cells after 72 hrs by CCK-8 assay; format: cell-based; conditions: L02, 72 h; in short: as §1
[5] = tested on: MCF7; experiment: Antiproliferative activity against human MCF7 cells after 72 hrs by CCK-8 assay; format: functional, cell-based; conditions: MCF7, 72 h; in short: as §1
[6] = tested on: MCF7; experiment: Induction of apoptosis in human MCF7 cells assessed as nuclear condensation at 0.3 to 1.2 uM after 24 hrs by Hoechst 33342 staining-based fluorescence microscopic analysis; format: functional, cell-based
In short: (§2)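 MCF7 exposed to 0.3, 0.6 or 1.2 µM for 24 h, then stained with 5 µg/mL Hoechst 33342 for 20 min at 37 °C under 5% CO₂. Nuclear morphology (brightness, chromatin condensation, fragmentation) examined by fluorescence microscopy at ×100.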

[7] = tested on: MCF7; experiment: Cell cycle arrest in human MCF7 cells assessed as accumulation of cells G1 phase at 1.2 uM after 24 hrs by propidium iodide/RNase A staining-based flow cytometric analysis (reference value: 60.6%); format: functional
[8] = tested on: MCF7; experiment: Induction of apoptosis in human MCF7 cells assessed as early apoptotic cells at 0.6 uM after 24 hrs by Annexin V-FITC/propidium iodide staining-based flow cytometric analysis (reference value: 0.816%); format: functional
[9] = tested on: MCF7; experiment: Cell cycle arrest in human MCF7 cells assessed as accumulation of cells G1 phase at 0.6 uM after 24 hrs by propidium iodide/RNase A staining-based flow cytometric analysis (reference value: 60.6%); format: functional
[10] = tested on: MCF7; experiment: Induction of apoptosis in human MCF7 cells assessed as necrotic cells at 0.6 uM after 24 hrs by Annexin V-FITC/propidium iodide staining-based flow cytometric analysis (reference value: 0.426%); format: functional
[11] = tested on: MCF7; experiment: Induction of apoptosis in human MCF7 cells assessed as viable cells at 1.2 uM after 24 hrs by Annexin V-FITC/propidium iodide staining-based flow cytometric analysis (reference value: 97.5%); format: functional; conditions: MCF7, 24 h, read-out: Activity
[12] = tested on: MCF7; experiment: Induction of apoptosis in human MCF7 cells assessed as early apoptotic cells at 0.3 uM after 24 hrs by Annexin V-FITC/propidium iodide staining-based flow cytometric analysis (reference value: 0.816%); format: functional
[13] = tested on: MCF7; experiment: Induction of apoptosis in human MCF7 cells assessed as viable cells at 0.6 uM after 24 hrs by Annexin V-FITC/propidium iodide staining-based flow cytometric analysis (reference value: 97.5%); format: functional; conditions: MCF7, 24 h, read-out: Activity
[14] = tested on: MCF7; experiment: Induction of apoptosis in human MCF7 cells assessed as late apoptotic cells at 1.2 uM after 24 hrs by Annexin V-FITC/propidium iodide staining-based flow cytometric analysis (reference value: 1.22%); format: functional
[15] = tested on: MCF7; experiment: Induction of apoptosis in human MCF7 cells assessed as viable cells at 0.3 uM after 24 hrs by Annexin V-FITC/propidium iodide staining-based flow cytometric analysis (reference value: 97.5%); format: functional; conditions: MCF7, 24 h, read-out: Activity
[16] = tested on: MCF7; experiment: Cell cycle arrest in human MCF7 cells assessed as accumulation of cells S phase at 0.3 uM after 24 hrs by propidium iodide/RNase A staining-based flow cytometric analysis (reference value: 6.75%); format: functional
[17] = tested on: MCF7; experiment: Induction of apoptosis in human MCF7 cells assessed as increase in caspase9 activation at 0.3 to 1.2 uM after 72 hrs by Western blot analysis; format: functional, cell-based
In short: (§3)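 MCF7 exposed to 0.3, 0.6 or 1.2 µM for 72 h. Total protein (30 µg, BCA-quantified) run on SDS-PAGE and transferred to PVDF. Membranes blocked in 5% milk/TBS-0.05% Tween 20 for 2 h at room temperature, probed overnight at 4 °C with anti-cleaved caspase-3, caspase-9 and β-actin (loading control), then HRP anti-rabbit IgG; ECL detection.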

[18] = tested on: MCF7; experiment: Induction of apoptosis in human MCF7 cells assessed as early apoptotic cells at 1.2 uM after 24 hrs by Annexin V-FITC/propidium iodide staining-based flow cytometric analysis (reference value: 0.816%); format: functional
[19] = tested on: MCF7; experiment: Cell cycle arrest in human MCF7 cells assessed as accumulation of cells S phase at 1.2 uM after 24 hrs by propidium iodide/RNase A staining-based flow cytometric analysis (reference value: 6.75%); format: functional
[20] = tested on: MCF7; experiment: Cell cycle arrest in human MCF7 cells assessed as accumulation of cells G2 phase at 1.2 uM after 24 hrs by propidium iodide/RNase A staining-based flow cytometric analysis (reference value: 35.08%); format: functional
[21] = tested on: MCF7; experiment: Induction of apoptosis in human MCF7 cells assessed as nuclear fragmentation at 0.3 to 1.2 uM after 24 hrs by Hoechst 33342 staining-based fluorescence microscopic analysis; format: functional, cell-based; in short: as §2
[22] = tested on: MCF7; experiment: Induction of apoptosis in human MCF7 cells assessed as late apoptotic cells at 0.3 uM after 24 hrs by Annexin V-FITC/propidium iodide staining-based flow cytometric analysis (reference value: 1.22%); format: functional
[23] = tested on: MCF7; experiment: Cell cycle arrest in human MCF7 cells assessed as accumulation of cells G1 phase at 0.3 uM after 24 hrs by propidium iodide/RNase A staining-based flow cytometric analysis (reference value: 60.6%); format: functional
[24] = tested on: MCF7; experiment: Induction of apoptosis in human MCF7 cells assessed as late apoptotic cells at 0.6 uM after 24 hrs by Annexin V-FITC/propidium iodide staining-based flow cytometric analysis (reference value: 1.22%); format: functional
[25] = tested on: MCF7; experiment: Induction of apoptosis in human MCF7 cells assessed as necrotic cells at 0.3 uM after 24 hrs by Annexin V-FITC/propidium iodide staining-based flow cytometric analysis (reference value: 0.426%); format: functional
[26] = tested on: MCF7; experiment: Cell cycle arrest in human MCF7 cells assessed as accumulation of cells S phase after 24 hrs by propidium iodide/RNase A staining-based flow cytometric analysis; format: functional
[27] = tested on: MCF7; experiment: Cell cycle arrest in human MCF7 cells assessed as accumulation of cells S phase at 0.6 uM after 24 hrs by propidium iodide/RNase A staining-based flow cytometric analysis (reference value: 6.75%); format: functional
[28] = tested on: MCF7; experiment: Cell cycle arrest in human MCF7 cells assessed as accumulation of cells G2 phase at 0.3 uM after 24 hrs by propidium iodide/RNase A staining-based flow cytometric analysis (reference value: 35.08%); format: functional
[29] = tested on: MCF7; experiment: Induction of apoptosis in human MCF7 cells assessed as necrotic cells at 1.2 uM after 24 hrs by Annexin V-FITC/propidium iodide staining-based flow cytometric analysis (reference value: 0.426%); format: functional
[30] = tested on: MCF7; experiment: Cell cycle arrest in human MCF7 cells assessed as accumulation of cells G2 phase at 0.6 uM after 24 hrs by propidium iodide/RNase A staining-based flow cytometric analysis (reference value: 35.08%); format: functional
[31] = tested on: MCF7; experiment: Induction of apoptosis in human MCF7 cells assessed as improved staining brightness at 0.3 to 1.2 uM after 24 hrs by Hoechst 33342 staining-based fluorescence microscopic analysis; format: functional, cell-based; in short: as §2
[32] = tested on: MCF7; experiment: Induction of apoptosis in human MCF7 cells assessed as increase in caspase3 activation at 0.3 to 1.2 uM after 72 hrs by Western blot analysis; format: functional, cell-based; in short: as §3

Question: How did the IC50 [1] turn out when `FC(F)(F)c1cc2cc(c1)Nc1nc(ncc1Cl)Nc1cc(cc(C(F)(F)F)c1)Nc1nc(ncc1Cl)N2` was run?
Answer: > 50 µM

Question: What about the IC50 [2] of the same molecule?
Answer: > 50 µM

Question: What about the IC50 [3] of the same molecule?
Answer: > 50 µM

Question: And the IC50 [4]?
Answer: > 50 µM

Question: And the IC50 [5]?
Answer: > 50 µM

Question: With `COc1cnc2nc1Nc1cc(cc(C(F)(F)F)c1)Nc1ncc(OC)c(n1)Nc1cc(cc(C(F)(F)F)c1)N2` as the molecule, how does the IC50 [1] read?
Answer: > 50 µM

Question: And the IC50 [2]?
Answer: > 50 µM

Question: What about the IC50 [3] of the same molecule?
Answer: > 50 µM

Question: What about the IC50 [4] of the same molecule?
Answer: > 50 µM

Question: And the IC50 [5]?
Answer: > 50 µM

Question: `Fc1cnc2nc1Nc1cccc(c1)Nc1ncc(Cl)c(n1)Nc1cccc(c1)N2` was tested. Which IC50 [1] did it give?
Answer: > 50 µM

Question: And the IC50 [2]?
Answer: > 50 µM

Question: What about the IC50 [3] of the same molecule?
Answer: > 50 µM

Question: What about the IC50 [4] of the same molecule?
Answer: > 50 µM

Question: And the IC50 [5]?
Answer: > 50 µM

Question: What does the source list for `COc1cccc2c1C(=O)c1c(O)c3c(c(O)c1C2=O)C[C@@](O)(C(=O)CO)C[C@@H]3O[C@H]1C[C@H](N)[C@H](O)[C@H](C)O1` [DOXORUBICIN]?
Answer: IC50 [1]: 0.63 µM; IC50 [2]: 0.89 µM; IC50 [3]: 0.22 µM; IC50 [4]: 0.88 µM; IC50 [5]: 0.48 µM

Question: Which IC50 [1] does the source give for `CC(C)S(=O)(=O)c1ccc2cc1Nc1ncc(Cl)c(n1)Nc1ccc(S(=O)(=O)C(C)C)c(c1)Nc1ncc(Cl)c(n1)N2` here?
Answer: > 50 µM

Question: And the IC50 [2]?
Answer: > 50 µM

Question: What about the IC50 [3] of the same molecule?
Answer: > 50 µM

Question: And the IC50 [4]?
Answer: > 50 µM

Question: What about the IC50 [5] of the same molecule?
Answer: > 50 µM

Question: `Clc1cnc2nc1Nc1cccc(c1)Nc1ncc(Cl)c(n1)Nc1cccc(c1)N2` was tested. Which IC50 [1] did it give?
Answer: > 50 µM

Question: And the IC50 [2]?
Answer: > 50 µM

Question: What about the IC50 [3] of the same molecule?
Answer: > 50 µM

Question: What about the IC50 [4] of the same molecule?
Answer: > 50 µM

Question: And the IC50 [5]?
Answer: > 50 µM

Question: With `c1cc2nc(n1)Nc1cc(cc(N3CCOCC3)c1)Nc1ccnc(n1)Nc1cc(cc(N3CCOCC3)c1)N2` as the molecule, how does the IC50 [1] read?
Answer: > 50 µM

Question: What about the IC50 [2] of the same molecule?
Answer: > 50 µM

Question: What about the IC50 [3] of the same molecule?
Answer: > 50 µM

Question: What about the IC50 [4] of the same molecule?
Answer: > 50 µM

Question: And the IC50 [5]?
Answer: > 50 µM

Question: How did the IC50 [1] turn out when `Cc1cnc2nc1Nc1cc(cc(C(F)(F)F)c1)Nc1ncc(C)c(n1)Nc1cc(cc(C(F)(F)F)c1)N2` was run?
Answer: > 50 µM

Question: What about the IC50 [2] of the same molecule?
Answer: > 50 µM

Question: What about the IC50 [3] of the same molecule?
Answer: > 50 µM

Question: And the IC50 [4]?
Answer: > 50 µM

Question: And the IC50 [5]?
Answer: > 50 µM

Question: Which results are given for `c1cc2nc(n1)Nc1cc(cc(N3CCCC3)c1)Nc1ccnc(n1)Nc1cc(cc(N3CCCC3)c1)N2`?
Answer: Activity [6]: Active; IC50 [1]: 0.94 µM; Activity [7]: 52.9%; Activity [8]: 23.2%; Activity [9]: 56.54%; Activity [10]: 0.197%; viability at 1.2 µM [11]: 69.1%; IC50 [2]: 1.82 µM; Activity [12]: 5.76%; viability at 0.6 µM [13]: 73.8%; Activity [14]: 4.2%; viability at 0.3 µM [15]: 92.7%; Activity [16]: 11.54%; Activity [17]: Active; Activity [18]: 26.6%; IC50 [3]: 46.5 µM; Activity [19]: 38.08%; Activity [20]: 7.88%; Activity [21]: Active; Activity [22]: 1.35%; Activity [23]: 55.71%; IC50 [4]: 25.6 µM; Activity [24]: 2.86%; Activity [25]: 0.148%; IC50 [5]: 0.58 µM; Activity [26]: Dose-dependent effect; Activity [27]: 17.49%; Activity [28]: 34.8%; Activity [29]: 0.232%; Activity [30]: 25.13%; Activity [31]: Active; Activity [32]: Active

Question: For `COc1cnc2nc1Nc1cc(cc(N3CCCC3)c1)Nc1ncc(OC)c(n1)Nc1cc(cc(N3CCCC3)c1)N2`, which IC50 [1] is on record?
Answer: 1.6 µM

Question: What about the IC50 [2] of the same molecule?
Answer: 2.05 µM

Question: What about the IC50 [3] of the same molecule?
Answer: 35.7 µM

Question: And the IC50 [4]?
Answer: 15.8 µM

Question: And the IC50 [5]?
Answer: 1.45 µM

Question: Which results are given for `Cc1cnc2nc1Nc1cc(cc(N3CCCC3)c1)Nc1ncc(C)c(n1)Nc1cc(cc(N3CCCC3)c1)N2`?
Answer: IC50 [1]: 4.25 µM; IC50 [2]: 7.21 µM; IC50 [3]: > 50 µM; IC50 [4]: 30.8 µM; IC50 [5]: 4.9 µM
